Test in all cases: Acute cytotoxicity, sulforhodamine B
Holding throughout (type): cell-based

Assay [1] relates to peripheral blood mononuclear cells (PBMC). The following applies: Homo sapiens, 72 h, read-out: IC50 on cell viability, PBMC. In outline:
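PBMC were collected from healthy volunteers and kept in RPMI 1640 with 10% FBS and antibiotics at 37 °C, 5% CO2. 1.0 × 10^5 cells were exposed to various test-compound concentrations for 72 h. Viability read by sulforhodamine B assay. IC50 derived by curve fitting; values are means of three independent experiments.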

The test system of assay [2] is HEK293 human embryonic kidney cells. The following applies: HEK293, 72 h, read-out: IC50 on cell viability, HEK293.
For assay [3], the system named is PC3 prostate adenocarcinoma. The following applies: Homo sapiens, 72 h, read-out: IC50 on cell viability, PC3.
Assay [4] deals with HL60 promyelocytic leukemia. The following applies: Homo sapiens, HL-60, 72 h, read-out: IC50 on cell viability, HL60.
Assay [5] concerns A549 nonsmall cell lung carcinoma. The following applies: Homo sapiens, A549, 72 h, read-out: IC50 on cell viability, A549.

One may read the IC50 as the midpoint of a concentration-inhibition curve. In the case of `COc1cccc2c1C(=O)c1c(O)c3c(c(O)c1C2=O)C[C@@](O)(C(=O)CO)C[C@@H]3O[C@H]1C[C@H](N)[C@H](O)[C@H](C)O1` [Doxorubicin], the IC50 in assay [1] was determined as 5200 ± 1800 nM; in assay [2] it was 4800 ± 2000 nM; in assay [3], 2700 ± 1300 nM; in assay [4], 70 ± 40 nM; in assay [5], 1800 ± 900 nM.

The record behind these values is article PMC9118414 (ACS Omega, 2022).
